This is one part of a sample in which hits are shown more often than they occur.
HCT116 bCat-KO: beta-catenin-lacking colon tumor cell growth suppression; HCT116 beta-catenin knockout viability, CellTiter-Glo, 60 h; active compounds read low; viability, % at 10 µM; 1.5% of 140,000 active; AID 818;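 active = viability at or under a set limit, the compound median less 4 SD, cut at about 6% in these data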
HCT116 PTEN-null: PTEN-deleted cell growth suppression | 1.2% of 140,000 active | HCT116 PTEN-null viability, CellTiter-Glo, 60 h; active compounds read low | viability, % at 10 µM;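 active = viability at or below a set limit, 4 SD under the median of all tested compounds, cut at about 3.7% in these data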;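 note: PTEN knockout HCT116 line with beta catenin targeted HCT116 as companion control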
H69AR growth 86K: growth inhibitors of human H69AR lung tumor cells; 6% of 85,000 active; viability, % at 10 µM; H69AR lung tumor viability, ATP luminescence, 72 h; active compounds read low;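 active = viability at or below 40%; inactive = viability above 40%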;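 note: multidrug resistant small cell line overexpressing MRP-1 efflux transporter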
Lung fibro prol: blocks proliferation of human lung fibroblasts; LL 47 human lung fibroblast viability, ATP luminescence; active compounds read low; viability, % at 10 µM; 1.1% of 85,000 active;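 active = viability at or below 50% in the single dose screen; inactive = viability above 50%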;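 note: compound exposure lasted 72 h before the ATP readout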
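Test system: LL 47 human lung fibroblasts / Incubation: 72 h compound exposure at 37 °C after overnight plating / Technique: luminescent ATP detection, CellTiter-Glo / Compound dosing: 0.1% DMSO in all compound wells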
HUVEC inhibit: human endothelial cell proliferation inhibition. HUVEC proliferation, CellTiter-Glo luminescence, 72 h; active compounds read low. viability, % at 10 µM (by protocol). 1.1% of 86,000 active. AID 648;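 active = viability at or below 30%; inactive = viability above 30%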
Hits are given with their value.

Results for CCOC(=O)NC1(Nc2ccc(C)cc2)Oc2ccccc2O1 ?
HCT116 bCat-KO: inactive; HCT116 PTEN-null: inactive

What do the screens show for `COCCCNC(=O)c1sc2ncnc(N3CCc4ccccc4C3)c2c1C`?
HCT116 bCat-KO: inactive; HCT116 PTEN-null: inactive; H69AR growth 86K: 28; Lung fibro prol: inactive; HUVEC inhibit: inactive

What do the screens show for `CCOC(=O)C1CCCN(C(=S)Nc2cc(C)cc(C)c2)C1` (stereo not drawn)?
HCT116 bCat-KO: inactive; HCT116 PTEN-null: inactive

How did COc1ccc(-c2csc3nc(-c4ccc(C)cc4)oc(=O)c23)cc1OC do in these assays?
HCT116 bCat-KO: 1.7; HCT116 PTEN-null: 1.8

What do the screens show for `N=c1c(C(=O)NCc2ccc3c(c2)OCO3)cc2c(=O)n3ccccc3nc2n1Cc1cccnc1`?
HCT116 bCat-KO: inactive; HCT116 PTEN-null: inactive; H69AR growth 86K: inactive; Lung fibro prol: inactive; HUVEC inhibit: inactive

Results for CCCCn1c(NC(=O)c2ccccc2Cl)c(C#N)c2nc3ccccc3nc21 ?
HCT116 bCat-KO: inactive; HCT116 PTEN-null: inactive; H69AR growth 86K: 20; Lung fibro prol: inactive; HUVEC inhibit: inactive

How did COc1ccc(NCc2nnc(SCC(=O)c3ccc(OC)cc3)o2)cc1 do in these assays?
HCT116 bCat-KO: inactive; HCT116 PTEN-null: inactive; H69AR growth 86K: inactive; Lung fibro prol: inactive; HUVEC inhibit: inactive

Results for O=C(CNC(=O)c1ccccc1Cl)N/N=C/c1ccc([N+](=O)[O-])s1 ?
HCT116 bCat-KO: inactive; HCT116 PTEN-null: inactive

Results for COc1ccc(/C=C/C(=O)OCC(=O)Nc2ccc(Cl)c(S(=O)(=O)N(C)C)c2)cc1OC ?
HCT116 bCat-KO: inactive; HCT116 PTEN-null: inactive

How did CCNC(=S)N/N=C/c1ccc(OCc2ccc(C(=O)OC)cc2)cc1 do in these assays?
HCT116 bCat-KO: inactive; HCT116 PTEN-null: inactive

How did O=C(COc1ccccc1)Nc1nnc(-c2ccc3c(c2)CCCC3)o1 do in these assays?
HCT116 bCat-KO: inactive; HCT116 PTEN-null: inactive; H69AR growth 86K: inactive; Lung fibro prol: inactive; HUVEC inhibit: inactive

How did O=c1[nH]c2cc3c(cc2cc1C(c1nnnn1C1CCCCC1)N1CCSCC1)OCCO3 (stereo not drawn) do in these assays?
HCT116 bCat-KO: inactive; HCT116 PTEN-null: inactive; H69AR growth 86K: 2.0; Lung fibro prol: 27.9; HUVEC inhibit: inactive

How did CCOc1ccc(NC(C)c2cc(Cl)ccc2O)cc1 (stereo not drawn) do in these assays?
HCT116 bCat-KO: inactive; HCT116 PTEN-null: inactive; H69AR growth 86K: inactive; Lung fibro prol: inactive; HUVEC inhibit: inactive

What do the screens show for `CCOc1ccc2[nH]c(=O)c(CN(Cc3ccco3)C(=O)c3ccc(Br)cc3)cc2c1`?
HCT116 bCat-KO: inactive; HCT116 PTEN-null: inactive; H69AR growth 86K: 19; Lung fibro prol: inactive; HUVEC inhibit: inactive

How did CC(=O)Nc1c(C(=O)C2CC2)oc2ccccc12 do in these assays?
HCT116 bCat-KO: inactive; HCT116 PTEN-null: inactive; H69AR growth 86K: inactive; Lung fibro prol: inactive; HUVEC inhibit: inactive

What do the screens show for `c1ccc2c(N3CCCCC3)nc(N3CCCCC3)nc2c1`?
HCT116 bCat-KO: inactive; HCT116 PTEN-null: inactive; H69AR growth 86K: inactive; Lung fibro prol: inactive; HUVEC inhibit: inactive

What do the screens show for `COC(=O)c1ccccc1NC(=O)C1CC(=O)N(c2ccc(C)cc2)C1` (stereo not drawn)?
HCT116 bCat-KO: inactive; HCT116 PTEN-null: inactive; H69AR growth 86K: 34.7; Lung fibro prol: inactive; HUVEC inhibit: inactive

What do the screens show for `CCOC(=O)COc1ccc(S(=O)(=O)NCCC2=CCCCC2)cc1`?
HCT116 bCat-KO: inactive; HCT116 PTEN-null: inactive; H69AR growth 86K: inactive; Lung fibro prol: inactive; HUVEC inhibit: 4.4

How did CCOC(=O)c1cnn(-c2nc(C)nc3sc4c(c23)CCC4)c1N do in these assays?
H69AR growth 86K: inactive; Lung fibro prol: inactive; HUVEC inhibit: inactive

How did C/C(CC(=O)N1CCN(C=O)CC1)=N\NC(=O)c1cc2ccccc2cc1O do in these assays?
HCT116 bCat-KO: inactive; HCT116 PTEN-null: inactive

What do the screens show for `Cc1nc(-c2ccccc2)sc1-c1nc(-c2ccncc2)ncc1S(=O)(=O)c1ccccc1`?
HCT116 bCat-KO: inactive; HCT116 PTEN-null: inactive

Results for Cc1ccc(NC(=O)c2cc([N+](=O)[O-])ccc2NCc2cccnc2)cc1 ?
HCT116 bCat-KO: inactive; HCT116 PTEN-null: inactive

Results for Cc1cccc(S(=O)(=O)c2c(N)n(/N=C/c3cccnc3)c3nc4ccccc4nc23)c1 ?
HCT116 bCat-KO: inactive; HCT116 PTEN-null: inactive; H69AR growth 86K: 33; Lung fibro prol: inactive; HUVEC inhibit: inactive

How did CCC(C(=O)NC1CCCC1)N(C(=O)Cn1nnc(-c2ccc(C)o2)n1)c1cnc2ccccc2c1 (stereo not drawn) do in these assays?
HCT116 bCat-KO: inactive; HCT116 PTEN-null: inactive; H69AR growth 86K: 5.0; Lung fibro prol: inactive; HUVEC inhibit: inactive

How did O=C(C#Cc1cccc([N+](=O)[O-])c1)c1ccccc1 do in these assays?
HCT116 bCat-KO: inactive; HCT116 PTEN-null: 3.7; H69AR growth 86K: 2.6; Lung fibro prol: 48; HUVEC inhibit: inactive

What do the screens show for `O=C(Nc1nc2ccccc2s1)c1ccc(Cl)s1`?
HCT116 bCat-KO: inactive; HCT116 PTEN-null: inactive; H69AR growth 86K: inactive; Lung fibro prol: inactive; HUVEC inhibit: inactive

What do the screens show for `O=C(c1ccco1)N1c2ccccc2Sc2ccccc21`?
HCT116 bCat-KO: inactive; HCT116 PTEN-null: inactive

How did CCOC(=O)C(C(=O)OCC)c1cc(Br)c2noc3c2c1C(=O)c1ccccc1-3 do in these assays?
HCT116 bCat-KO: 1.3; HCT116 PTEN-null: 1.1

What do the screens show for `N#Cc1c(Cl)nc(N/N=C/c2ccccc2)c(Cl)c1Cl`?
HCT116 bCat-KO: 2.8; HCT116 PTEN-null: 1.6

What do the screens show for `Fc1cccc(Nc2cc(-n3cccn3)ncn2)c1`?
HCT116 bCat-KO: inactive; HCT116 PTEN-null: inactive; H69AR growth 86K: inactive; Lung fibro prol: inactive; HUVEC inhibit: inactive

What do the screens show for `CCOC(=O)c1sc2nc(SCC#N)n(CC3CCCO3)c(=O)c2c1C` (stereo not drawn)?
HCT116 bCat-KO: 6.0; HCT116 PTEN-null: inactive; H69AR growth 86K: inactive; Lung fibro prol: inactive; HUVEC inhibit: inactive

How did Cc1[nH]n(-c2ccccc2)c(=O)c1C=Nc1cccc2cccnc12 do in these assays?
HCT116 bCat-KO: 3.0; HCT116 PTEN-null: inactive

How did COc1ccc(CN2CCn3ncc(C(=O)Nc4cc(C)cc(C)c4)c3C2=O)cc1 do in these assays?
HCT116 bCat-KO: inactive; HCT116 PTEN-null: inactive; H69AR growth 86K: inactive; Lung fibro prol: inactive; HUVEC inhibit: 10

What do the screens show for `O=C(NC1CCCCC1)N1CCN(C(=O)c2ccco2)CC1`?
HCT116 bCat-KO: inactive; HCT116 PTEN-null: inactive; H69AR growth 86K: inactive; Lung fibro prol: inactive; HUVEC inhibit: inactive

What do the screens show for `O=C(O)CCC(=O)N1N=C(c2c(-c3ccccc3)c3cc(Cl)ccc3[nH]c2=O)CC1c1cccs1` (stereo not drawn)?
HCT116 bCat-KO: inactive; HCT116 PTEN-null: inactive

How did Cc1ccc(S(=O)(=O)CCSc2nc(C)cc(C(F)(F)F)c2C#N)cc1 do in these assays?
HCT116 bCat-KO: inactive; HCT116 PTEN-null: inactive; H69AR growth 86K: 1.6; Lung fibro prol: inactive; HUVEC inhibit: inactive

Results for Cc1cccc(NC(c2ccc(C)s2)c2ccc3ccc(C)nc3c2O)n1 (stereo not drawn) ?
HCT116 bCat-KO: 2.4; HCT116 PTEN-null: 1.7

Results for COc1ccc(C(=O)c2no[n+]([O-])c2C(=O)c2ccc(OC)cc2)cc1 ?
HCT116 bCat-KO: inactive; HCT116 PTEN-null: inactive

How did CC1(C)Cc2c(c(N3CCOCC3)nc3sc4c(NN)ncnc4c23)CS1 do in these assays?
HCT116 bCat-KO: 2.8; HCT116 PTEN-null: inactive; H69AR growth 86K: inactive; Lung fibro prol: 17.3; HUVEC inhibit: 6.3

Screens: PubChem BioAssay, SRMLSC
